PMI act – activators of human phosphomannose isomerase; P34949; purified human PMI, coupled resazurin fluorescence, 20 min; hits give high values; 1 = vehicle control, 0 substrate-free wells; activation factor at 20 µM; 190,000 compounds, 0.005% hits; AID 1214;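 active means activation factor of 2 or more at 20 µM, relative to plate controls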
Rad51 HR inh – blocks human Rad51 in homologous recombination; Q06609; hRad51 DNA strand exchange, fluorescence dequenching; inhibition, % at 10 µM; 200,000 compounds, 0.085% hits; AID 1385;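 active means inhibition above 40% at the single screening dose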
Target sequence (Q06609 whole entry, looked up): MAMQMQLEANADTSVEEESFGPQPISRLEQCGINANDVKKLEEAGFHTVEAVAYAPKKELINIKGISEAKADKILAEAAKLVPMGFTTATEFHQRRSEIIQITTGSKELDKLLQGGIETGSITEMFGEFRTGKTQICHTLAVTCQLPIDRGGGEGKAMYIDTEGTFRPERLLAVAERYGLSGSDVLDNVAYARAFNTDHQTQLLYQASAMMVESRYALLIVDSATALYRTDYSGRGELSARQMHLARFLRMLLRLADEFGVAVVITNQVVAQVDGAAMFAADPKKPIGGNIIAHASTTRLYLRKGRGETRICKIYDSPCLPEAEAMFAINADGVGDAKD
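Test system – preformed human Rad51 ssDNA filaments · Reagent – Donor/quencher-labelled 47-bp dsDNA substrate · Incubation – 37 °C 15-min filament assembly, 30-min compound preincubation, 15-min exchange · Signal – FRET fluorescence dequenching, excitation 485 nm, emission 520 nm · Read-out – percent inhibition from fluorescence, normalised to plate control and blank means · Benchmarks – plate control and blank wells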
WT yeast gro inh – growth inhibition of WT yeast, mitochondrial fusion screen; mitochondrial fusion phenotypic screen, WT strain; inhibition, % at 10 µM; 190,000 compounds, 2.1% hits; in the data active means inhibition above about 58%; tested in S. cerevisiae
PMI act satM6P – increases human PMI activity with near-saturating mannose 6-phosphate. P34949. coupled PMI enzyme assay, resazurin fluorescence, 20 min; hits give high values; 1 = untreated enzyme, 0 = substrate-free blank. activation factor at 20 µM. 190,000 compounds, 0.34% hits. AID 1216;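 active means activation factor of 2 or more at 20 µM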
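Test system: human phosphomannose isomerase with PGI, G6PDH, diaphorase coupling enzymes; amount: 15 ng/mL PMI; incubation: enzyme reaction with compound 20 min at room temperature; technique: resorufin fluorescence (Ex 544/Em 590 nm) from resazurin via diaphorase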
Calpain2 inh – calpain II (pig) inhibition; purified calpain II, fluorogenic peptide substrate, 30 min; inhibition, % at 16 µM; 220,000 compounds, 0.37% hits;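 active means inhibition above about 50%, limit read from the data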
L major viab – reduces viability of Leishmania major promastigotes | resazurin fluorescence viability | inhibition, % at 10 µM | 200,000 compounds, 9% hits; in the data active means inhibition above about 50%;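 further: promastigotes grown with compound for 44 hours at 28 °C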
Of the large screens only hits and unclear results are named; the others gave an inactive call. Rows were chosen to be rich in hits. Some 9.8% of all compounds tested hit in one or more screens of this group.

NNC(=O)COc1ccc(C(F)(F)F)cc1	none
O=C1C2(CCCC13COC(c1ccc(O)cc1)OC3)COC(c1ccc(O)cc1)OC2 (stereo not drawn)	none (no result: PMI act, WT yeast gro inh, PMI act satM6P, L major viab)
Cc1ccccc1NC(=O)C1CC(=O)N(Cc2ccccc2)C1 (stereo not drawn)	none
CN(C)S(=O)(=O)c1cccc(NC(=O)CSc2nc3ccccc3n2-c2ccccc2)c1	none (no result: Rad51 HR inh)
OCC1(Cc2ccccc2)CCN(CCCC2CCCC2)CC1	L major viab 96
COc1ccc2[nH]c(=O)c(CN(C3CCCCC3)C(c3nnnn3Cc3ccco3)C(C)C)cc2c1 (stereo not drawn)	L major viab 65.4 (no result: Rad51 HR inh)
Cc1cc(-c2nnc(SCC(=O)c3ccc(F)cc3)o2)no1	none (no result: Rad51 HR inh)
CCOc1ccc(/C=N/OCC(=O)Nc2ccc3c(c2)OCO3)cc1	none
COc1ccc(/C=N/OCC(=O)NC(c2ccccc2)c2ccccc2)c(OC)c1	L major viab 100
Cc1cc(NC(=S)Nc2ccccc2)ccc1Br	L major viab 97
COc1ccc2cc(S(=O)(=O)N3CCCCCC3)ccc2c1	L major viab 57
COc1cnc(SCc2c(Cl)cccc2Cl)nc1Cl	Calpain2 inh 50.8
O=C(CN(CC1CCCO1)C(=O)c1nsc(Cl)c1Cl)NC1CCCC1 (stereo not drawn)	none
COc1ccc(N(CC(=O)Nc2ccccc2C(N)=O)S(=O)(=O)c2ccc(C)c([N+](=O)[O-])c2)cc1	none
CC(=O)Nc1ccc(S(=O)(=O)NCC(=O)OCC(=O)NC23CC4CC(CC(C4)C2)C3)cc1	L major viab 51
CC(C)(C)c1ccc(NNC(=O)C2CCC2)cc1	none (no result: PMI act, WT yeast gro inh, PMI act satM6P, L major viab)
O=C(NCC(=O)N(CCN1CCOCC1)C(C(=O)NC1CCCC1)c1ccccc1)c1cccs1 (stereo not drawn)	none
O=C(c1ccc(Cn2c(=S)[nH]c3ccc(Br)cc3c2=O)cc1)N1CCN(C2CCCCC2)CC1	WT yeast gro inh 73
COc1ccc(CC2(CO)CCN(Cc3ccc(OC(F)(F)F)cc3)CC2)cc1	L major viab 77.6
Cc1ccc(Nc2nnc(SCc3cc(=O)n4cc(C)ccc4n3)s2)cc1	L major viab 68
Cc1nn(-c2ccccc2)c2c1C(c1ccc(O)c(O)c1)N1C(=N2)C(Nc2ccccc2)=Nc2ccccc21 (stereo not drawn)	L major viab 90
O=C(Nc1ccccc1-c1ccccc1)NC1CC2CCCC(C1)N2CCc1ccccc1 (stereo not drawn)	L major viab 72
COc1ccccc1NC(=O)c1c(N=Cc2ccccc2O)cnn1C	none (no result: Rad51 HR inh)
CC(C)c1ccc(/C=C/C(=O)Nc2ccc(CN3CCOCC3)cc2)cc1	none (no result: PMI act, WT yeast gro inh, PMI act satM6P, L major viab)
CCN1CCN(C(C)C(=O)NC2CCCCC2)CC1 (stereo not drawn)	none (no result: PMI act, WT yeast gro inh, PMI act satM6P, L major viab)
COC(=O)c1c(NC(NC(=O)C(C)(C)C)C(Cl)(Cl)Cl)sc2c1CCC2 (stereo not drawn)	WT yeast gro inh 71, L major viab 51
O=S(=O)(c1cnc[nH]1)N1CCc2ccccc21	L major viab 61
C=CCOc1ccc(Br)cc1/C=N/O	none
CCCCCNCc1ccc(Cl)cc1	L major viab 51
O=C(C1CCN(Cc2ccccc2)CC1)N1CCN(C/C=C/c2ccccc2)CC1	none (no result: Rad51 HR inh)
Cc1ccc(S(=O)(=O)N2CCCCC2)cc1NC(=O)Cc1c[nH]c2ccccc12	none
Cc1oc2c(c1C(=O)O)C(=O)c1ccccc1C2=O	L major viab 100
O=C(NCc1ccncc1)C(=O)N/N=C/c1cccnc1	none
CC(=O)Nc1ccc(NC(=O)C(C)N2CCN(S(=O)(=O)c3ccc(C)cc3)CC2)cc1 (stereo not drawn)	none
CN(C)CCCN(C(=O)c1ccc2c(c1)CCCC2)c1nc2ccc(Cl)cc2s1	WT yeast gro inh 80, L major viab 79
OCCN1CCN(C(=S)c2ccc(Cl)c(Cl)c2)CC1	L major viab 85
CCN1CCCC1CNC(=O)C1CCN(Cc2nc(-c3cccc(Br)c3)oc2C)CC1 (stereo not drawn)	L major viab 99 (no result: Rad51 HR inh)
O=C(COc1ncnc2c(Cl)cc(Cl)cc12)Nc1cc([N+](=O)[O-])ccc1Cl	L major viab 52
O=C(c1ccc(CN2CCc3ccccc3C2)cc1)N1CCCCC1	L major viab 63.5
Nc1c(S(=O)(=O)c2cccs2)c2nc3ccccc3nc2n1CCc1ccccc1	L major viab 76 (no result: Rad51 HR inh)
CCOc1ccc(NC(=O)CSc2nc3ccccc3c(=O)n2CCCC(=O)NCCCN2CCCC2=O)cc1	none
CCOC(=O)CCc1c(C)nc(SCCN2CCCC2)c(C#N)c1C	L major viab 81
NC(=O)CSc1nnc(-c2cccc(S(=O)(=O)N3CCCCC3)c2)o1	none (no result: PMI act, WT yeast gro inh, PMI act satM6P, L major viab)
O=C(c1ccccc1)c1ccccc1N/C=C/c1nnnn1-c1ccccc1	L major viab 54
COc1ccc(CN2CCNC(=O)C2CC(=O)NCCSc2nccn2C)cc1OC (stereo not drawn)	none
Cc1nc2c(Br)c(C)nn2c2c1CCC2	none
CC(C)CCn1c(N)c(S(=O)(=O)c2cccs2)c2nc3ccccc3nc21	L major viab 70
COc1ccc(-c2cc(C(=O)Nc3ccccc3N3CCOCC3)c3ccccc3n2)cc1OC	L major viab 64
CCOC(=O)c1cc2c(ccn2C)n1Cc1cc(C)ccc1C	WT yeast gro inh 67, L major viab 93
O=C(NCc1ccccc1Cl)C1CCCN(S(=O)(=O)c2cccc3nsnc23)C1 (stereo not drawn)	none
C=C(C)CNC(=S)Nc1sc2c(c1C(=O)OCC)CC(C)(C)OC2	none
CC(C)(C)C1CCC(OCC(O)CN2CCN(c3ccccc3)CC2)CC1 (stereo not drawn)	L major viab 91.5
Cc1ccc(C)c2[nH]c(=O)c(C(c3nnnn3Cc3ccco3)N3CCc4ccccc4C3)cc12 (stereo not drawn)	L major viab 93.7
Cc1cccc(N=c2c([N+](=O)[O-])nn(-c3ccc(Cl)cc3)n2O)c1	L major viab 79
Clc1ccc(C2=Nn3c(Cn4nnc5ccccc54)nnc3SC2)cc1	none (no result: PMI act, WT yeast gro inh, PMI act satM6P, L major viab)
CC(NCc1ccccc1Cl)C(=O)Nc1ccc(C#N)cc1 (stereo not drawn)	none
CCOC(=O)C1C(=O)CC(C)(O)C(C(=O)OCC)C1c1ccc([N+](=O)[O-])cc1 (stereo not drawn)	none (no result: PMI act, WT yeast gro inh, PMI act satM6P, L major viab)
COC(=O)c1ccc(OS(=O)(=O)N(C)C)cc1	none
CC1=C(OC(=O)c2ccc(Br)cc2)C(C)(C)C(c2ccccc2)OC1=O (stereo not drawn)	none (no result: Rad51 HR inh)
Cn1c(CSCc2ccc(Cl)cc2)n[nH]c1=S	none
CC1CN(CCCCOc2ccc(C(C)C)cc2)CC(C)O1 (stereo not drawn)	L major viab 91.2
Nn1c(SCc2ccccc2F)nnc1-c1ccccn1	none (no result: PMI act, WT yeast gro inh, PMI act satM6P, L major viab)
COc1ccccc1N(C)S(=O)(=O)c1ccc(C(=O)NCC(C)C)cc1	L major viab 93 (no result: WT yeast gro inh)
COCCN(C(=O)CCC(=O)Nc1cc(C)on1)C(C(=O)NC1CCCC1)c1ccccc1C (stereo not drawn)	none
